APJ antag = antagonists of human apelin receptor APJ, primary screen, CHO-K1 cells, beta-arrestin complementation, luminescence. inhibition, % at 20 µM. actives 0.32% (n = 330,000). AID 2521, 2010;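 active = inhibition above about 40% at 20 µM, limit read from the data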;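 note: cells challenged with 10 nM apelin-13 agonist together with compound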
CXCR6 block = CXCR6 receptor inhibitors, primary screen, cell-based, beta-arrestin, luminescence, CHO-K1 PathHunter, 1536-well | actives 0.36% (n = 360,000) | inhibition, % at 20 µM; in the data active = inhibition above about 34%, passing the limit was not always enough;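 note: antagonist mode with CXCL16 agonist at 10 nM final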
Target sequence (O00574 whole entry, looked up): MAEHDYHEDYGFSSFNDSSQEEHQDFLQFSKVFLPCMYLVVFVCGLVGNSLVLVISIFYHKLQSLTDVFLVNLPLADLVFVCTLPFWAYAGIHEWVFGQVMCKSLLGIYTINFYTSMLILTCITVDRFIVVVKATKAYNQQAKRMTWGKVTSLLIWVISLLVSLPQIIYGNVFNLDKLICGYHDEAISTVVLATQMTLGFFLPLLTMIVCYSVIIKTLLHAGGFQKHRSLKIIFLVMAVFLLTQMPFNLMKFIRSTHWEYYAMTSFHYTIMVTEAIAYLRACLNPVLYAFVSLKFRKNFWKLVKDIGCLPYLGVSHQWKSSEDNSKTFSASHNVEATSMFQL
EBI2 antag = EBI2 receptor antagonists, beta-arrestin recruitment, primary screen, cell-based, luminescence, 7a,25-OHC stimulation, uHTS. G-protein coupled receptor 183 (Homo sapiens), P32249. 7a,25-OHC stimulated. inhibition, % at 5 µM. actives 0.81% (n = 360,000). AID 651636, 2012; in the data active = inhibition above about 38%;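 note: enzyme fragment complementation signal reports receptor beta-arrestin coupling in cells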
CCR6 antagonist = CCR6 receptor antagonists, primary screen, cell-based, CHO-K1, luminescence, beta-arrestin, uHTS; C-C chemokine receptor type 6 (Homo sapiens), P51684; CHO-K1 CCR6 PathHunter beta-arrestin, CCL20-stimulated; inhibition, % at 20 µM; actives 0.49% (n = 340,000); AID 493098, 2011;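 active = compounds whose inhibition of the agonist-driven luminescence signal at 20 µM reaches about 50%, limit read from the data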;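 note: cells stimulated with CCL20 at 14 nM final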
APJ agonist = agonists of human apelin receptor APJ, primary screen, CHO-K1 cells, PathHunter beta-arrestin, luminescence. activation, % at 20 µM. P35414. actives 0.11% (n = 330,000). 0% DMSO wells, 100% apelin;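 active = activation more than six SD over the plate average, tested at 20 µM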
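assay system = CHO-K1 APJ beta-arrestin complementation cell line | input = cell density 1000 per well | dosing = compound 20 µM once, DMSO 1% | timing = compound 90 min 25 °C, reagent 1 h | measured by = luminescence from split beta-galactosidase complementation, Galacton Star/Emerald II substrate | read-out basis = APJ agonist activity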
FXN GAA850 act = FXN promoter activators, primary screen, cell-based, luciferase luminescence, HEK293 lucGAA850; HEK293 lucGAA850 FXN promoter luciferase reporter, 24 h; percent of 10 µM SAHA response; activation, % at 6 µM; actives 0.56% (n = 360,000); AID 540364, 2011;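 active = activation above the average of all compounds screened plus 3 SD, cutoff fixed separately per campaign, cut at about 7.5% in these data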
EBI2 conf = EBI2 antagonist hit retest, beta-arrestin, confirmation, cell-based, single concentration, luminescence, 7a,25-OHC stimulation | shares compounds with EBI2 antag | 7a,25-OHC antagonism | inhibition, % at 5 µM | actives 29% (n = 2,400) | AID 651997, 2013;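 active = inhibition of at least 50%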
EBI2 ag = EBI2 agonist activity of antagonist hits, confirmation, counter-screen for EBI2 antagonist project, cell-based, single concentration, agonist mode, luminescence | 2,400 tested, under 10 active | EBI2-expressing cells, 60 min; 0% vehicle, 100% 7α,25-dihydroxycholesterol control | AID 652000, 2013 | activation, % at 5 µM | shares compounds with EBI2 antag;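 active = activation of at least 50%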
bGal counter = E. coli beta-galactosidase enzyme inhibition, confirmation, counter-screen for EBI2 antagonist project, biochemical, luminescence, single concentration | inhibition, % at 5 µM | purified beta-galactosidase, luminescent Galacton Star, 15 min | shares compounds with EBI2 antag | actives 1% (n = 2,400);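 active = replicate-average signal at least 3 plate SD below neutral wells, shown as high inhibition, flagging enzyme-inhibiting false positives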;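 note: higher means stronger loss of beta-gal luminescence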
Hits are given with their value; 0 = inactive; - = not tested or not shown. In the library only some 2% were active in any assay of this set; here they are far more common.

SMILES | APJ antag | CXCR6 block | EBI2 antag | CCR6 antagonist | APJ agonist | FXN GAA850 act | EBI2 conf | EBI2 ag | bGal counter
O=C(Cn1cccc1C(=O)c1ccccc1)NCCc1ccccc1 | 0 | 0 | 0 | 0 | 0 | 0 | - | - | -
O=C(c1ccc(Cl)cc1)N1CCC(O)(CSc2ccc(Cl)cc2)CC1 | 0 | 0 | 68.8 | 0 | 0 | 0 | 56.5 | 0 | 0
O=C(CSc1n[nH]c(=O)[nH]c1=O)Nc1ccc(C(=O)O)cc1 | 0 | 0 | 48.9 | 0 | 0 | 0 | 0 | 0 | 0
COc1ccc(NC(=O)C2(C)CCN2CCOc2ccccc2)cc1OC (centres undefined) | - | 0 | 0 | - | - | 0 | - | - | -
COc1ccccc1N1CCN(C(=O)c2cc(-c3cccc(Cl)c3)on2)CC1 | 0 | 0 | 72.1 | 0 | 0 | 0 | 0 | 0 | 0
O=C(Cc1ccccc1)N1CCc2ccccc21 | 0 | 0 | 0 | 0 | 0 | 0 | - | - | -
CC(C)Oc1ccc(S(=O)(=O)N2CCOCC2)cc1NC(=O)c1ccc(Cl)c(S(=O)(=O)N2CCOCC2)c1 | - | 0 | 0 | - | - | 0 | - | - | -
O=C(Nc1cccc(-c2csc(Nc3cccc(C(F)(F)F)c3)n2)c1)c1cc([N+](=O)[O-])cc(C(F)(F)F)c1 | 0 | 0 | 47.0 | 0 | 0 | 0 | 0 | 0 | 0
O=C(Cn1cccc1C(=O)c1ccccc1)NCCc1ccc(Cl)cc1 | 0 | 0 | 48.9 | 0 | 0 | 0 | 0 | 0 | 0
CCc1nc2ccc(C(=O)NCCOc3ccc(OC)cc3)cn2c1N(C)C(=O)COc1ccccc1 | - | 0 | 52.8 | - | - | 0 | 0 | 0 | 0
CC1CC(C)CN(S(=O)(=O)c2ccc(C(=O)N3CCN(c4ccccc4)CC3)cc2)C1 (centres undefined) | 0 | 0 | 57 | 0 | 0 | 0 | 0 | 0 | 0
Cc1ccc(OCC(O)CN2CCN(c3ccc(C)cc3)CC2)cc1 (centres undefined) | 0 | 0 | 0 | 0 | 0 | 0 | - | - | -
Cc1c(C(=O)N2CCN(c3ncccn3)CC2)oc2ccc(Cl)cc12 | 0 | 0 | 56.1 | 0 | 0 | 0 | 0 | 0 | 0
COc1ccccc1N1CCN(C(=O)c2cc(-c3ccc4c(c3)OCO4)on2)CC1 | 0 | 0 | 67.1 | 0 | 0 | 0 | 0 | 0 | 0
Cc1ccc(NC(=O)CCC(=O)NNC(=O)Nc2cccc(Cl)c2)c(C)c1 | 0 | 0 | 0 | 0 | 0 | 0 | - | - | -
N#CC(C#N)=C1NC2(CCCCC2)Cc2ccccc21 | 0 | 0 | 0 | 0 | 0 | 0 | - | - | -
C[C@@H]1CN([C@H](C)CO)C(=O)CCCn2nncc2CO[C@H]1CN(C)Cc1ccccc1C(F)(F)F | - | 0 | 0 | - | - | 0 | - | - | -
Cc1ccc2oc(C(=O)N3CCC(N4CCSCC4)CC3)c(C)c2c1 | 0 | 0 | 71.3 | 0 | 0 | 0 | 0 | 0 | 0
OC[C@H]1O[C@@H](n2cnc3c(Nc4ccccc4)ncnc32)[C@H](O)[C@@H]1O | 0 | 0 | 0 | 0 | 0 | 0 | - | - | -
Cc1cc(C)c2nc(-c3ccncc3)cc(C(=O)N3CCN(Cc4ccccc4Cl)CC3)c2c1 | 0 | 0 | 0 | 0 | 0 | 0 | - | - | -
CCN(CC(=O)Nc1ccccc1C(F)(F)F)C(=O)c1ccc2c(c1)NC(=O)C(C)S2 (centres undefined) | - | 0 | 0 | - | - | 0 | - | - | -
COc1ccc(S(=O)(=O)N2CCN(C(=O)c3cc(-c4ccc(C)cc4)n[nH]3)CC2)cc1 | 0 | 0 | 74 | 0 | 0 | 0 | 0 | 0 | 0
